Reference: ChEMBL document CHEMBL1154778, “Synthesis and biological evaluation of C-5 methyl substituted 4-arylthio and 4-aryloxy-3-Iodopyridin-2(1H)-one type anti-HIV agents” (J Med Chem, 2009)

Columns and labels:
[1] = system: Human immunodeficiency virus 1; assay: Antiviral activity against HIV-1 LAI harboring wild type reverse transcriptase infected in human MT4 cells after 5 days by MTT assay; format: functional, organism-based; conditions: Human immunodeficiency virus 1, LAI, MT4, 120 h
Outline: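 MT4 cells were kept in RPMI 1640 with 10% fetal calf serum and antibiotics at 37 °C, 5% CO2. A range of compound concentrations was incubated with HIV-1 LAI at 200 CCID50/well and 30000 MT4 cells/well for 5 days at 37 °C. Cell viability was read by MTT, and IC50 was the concentration giving 50% infection versus the drug-free control.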

[2] = Selectivity index, ratio of CC50 for human MT4 cells to IC50 for HIV-1 LAI harboring wild type reverse transcriptase infected in human MT4 cells; format: functional
Outline: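 Cytotoxicity was measured in mock-infected MT4 cultures (30000 cells/well) given the same compound concentration range, run in parallel with the infected cultures for 5 days at 37 °C, 5% CO2, with MTT viability. CC50 was the concentration reducing viability by 50% versus the drug-free control. SI was CC50 divided by IC50 against HIV-1 LAI.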

[3] = system: Human immunodeficiency virus 1; assay: Antiviral activity against HIV1 HXB2 harboring K103N mutant reverse transcriptase infected in human MT4 cells after 5 days by MTT assay; format: functional, organism-based; conditions: Human immunodeficiency virus 1, HXB2, MT4, 120 h
Outline: (§1)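 Mutant viruses were made by recombining the mutant PR-RT sequence into a PR-RT-deleted HIV-1 HXB2 proviral clone. MT4 cells were grown in RPMI 1640 with 10% FCS and antibiotics. Virus at 200 CCID50/well and 30000 cells/well were incubated with varied compound concentrations for 5 days at 37 °C, 5% CO2. MTT viability gave IC50, the concentration giving 50% infection versus the drug-free control.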

[4] = system: Human immunodeficiency virus 1; assay: Antiviral activity against HIV1 HXB2 harboring Y181C mutant reverse transcriptase infected in human MT4 cells after 5 days by MTT assay; format: functional, organism-based; conditions: Human immunodeficiency virus 1, HXB2, MT4, 120 h; outline: as §1
[5] = system: Human immunodeficiency virus 1; assay: Antiviral activity against HIV1 HXB2 harboring Y188L mutant reverse transcriptase infected in human MT4 cells after 5 days by MTT assay; format: functional, organism-based; conditions: Human immunodeficiency virus 1, HXB2, MT4, 120 h; outline: as §1
[6] = system: Human immunodeficiency virus 1; assay: Antiviral activity against HIV1 HXB2 harboring 100I mutant reverse transcriptase infected in human MT4 cells after 5 days by MTT assay; format: functional, organism-based; conditions: Human immunodeficiency virus 1, HXB2, MT4, 120 h; outline: as §1
[7] = system: Human immunodeficiency virus 1; assay: Antiviral activity against HIV1 HXB2 harboring 227C mutant reverse transcriptase infected in human MT4 cells after 5 days by MTT assay; format: functional, organism-based; conditions: Human immunodeficiency virus 1, HXB2, MT4, 120 h; outline: as §1
[8] = system: Human immunodeficiency virus 1; assay: Antiviral activity against HIV1 HXB2 harboring 227L and 106A mutant reverse transcriptase infected in human MT4 cells after 5 days by MTT assay; format: functional, organism-based; conditions: Human immunodeficiency virus 1, HXB2, MT4, 120 h; outline: as §1

SMILES	IC50 [1]	Ratio CC50/IC50 [2]	IC50 [3]	IC50 [4]	IC50 [5]	IC50 [6]	IC50 [7]	IC50 [8]
COCCSCc1c(C)[nH]c(=O)c(I)c1Oc1cc(C)cc(C)c1	1.99 nM	>50119	1.58 nM	7.94 nM	31.6 nM	10 nM	199 nM	199 nM
Cc1cc(C)cc(Oc2c(Cn3cncc3-c3ccccc3)c(C)[nH]c(=O)c2I)c1	6.3 nM	>15858	7.94 nM	31.6 nM	31.6 nM			
Cc1cc(C)cc(Sc2c(Cn3nc(-c4ccco4)nc3C)c(C)[nH]c(=O)c2I)c1	1.99 nM	>50119	12.5 nM	31.6 nM	31.6 nM			
Cc1cc(C)cc(Sc2c(Cn3cnc(C)n3)c(C)[nH]c(=O)c2I)c1	0.79 nM	>125893	1.99 nM	15.8 nM	100 nM			
Cc1cc(C)cc(Sc2c(CN3CCCCC3)c(C)[nH]c(=O)c2I)c1	6.3 nM	>15849	31.6 nM	794 nM	7940 nM			
Cc1cc(C)cc(Oc2c(CSCc3nccs3)c(C)[nH]c(=O)c2I)c1	7.94 nM	>12589	25.1 nM	39.8 nM	2000 nM			
COC1CCN(Cc2c(C)[nH]c(=O)c(I)c2Sc2cc(C)cc(C)c2)CC1	3.98 nM	10000	12.5 nM	199 nM	2000 nM			
Cc1cc(C)cc(Sc2c(CN3CCC(C(N)=O)CC3)c(C)[nH]c(=O)c2I)c1	5.01 nM	>19953	10 nM	158 nM	1260 nM			
Cc1cc(C)cc(Oc2c(CN3CCC(OC(N)=O)CC3)c(C)[nH]c(=O)c2I)c1	6.3 nM	7943	1.99 nM	25.1 nM	50.1 nM			
CNC(=O)CSCc1c(C)[nH]c(=O)c(I)c1Sc1cc(C)cc(C)c1	1.58 nM	>63096	3.98 nM	39.8 nM	794 nM			
Cc1cc(C)cc(Sc2c(CSC(C)C)c(C)[nH]c(=O)c2I)c1	7.94 nM	>12589	31.6 nM	630 nM	3160 nM			
Cc1cc(C)cc(Sc2c(CN(C)CCC#N)c(C)[nH]c(=O)c2I)c1	2.51 nM	>31623	6.3 nM	63 nM	1000 nM			
Cc1cc(C)cc(Sc2c(CSCC(C)C)c(C)[nH]c(=O)c2I)c1	7.94 nM	>12589	10 nM	199 nM	2510 nM			
CCOC(=O)CC1CN(Cc2c(C)[nH]c(=O)c(I)c2Sc2cc(C)cc(C)c2)CCO1 (stereo not drawn)	2.51 nM	25119	0.62 nM	25.1 nM	50 nM			
Cc1cc(C)cc(Oc2c(CSC(C)C)c(C)[nH]c(=O)c2I)c1	5 nM	>19953	12.5 nM	39.8 nM	316 nM			
CCOCc1c(C)[nH]c(=O)c(I)c1Sc1cc(C)cc(C)c1	1.99 nM	50119	1.25 nM	31.6 nM	251 nM			
Cc1cc(C)cc(Sc2c(CNC=O)c(C)[nH]c(=O)c2I)c1	1.25 nM	>79433	1.25 nM	31.6 nM	199 nM			
Cc1cc(C)cc(Sc2c(Cn3ccnc3)c(C)[nH]c(=O)c2I)c1	1.25 nM	15849	0.79 nM	7.9 nM	50.1 nM			
CCOC(=O)CC1CN(Cc2c(C)[nH]c(=O)c(I)c2Oc2cc(C)cc(C)c2)CCO1 (stereo not drawn)	6.3 nM	>15849	1.99 nM	25.1 nM	50.1 nM			
CCS(=O)(=O)Cc1c(C)[nH]c(=O)c(I)c1Oc1cc(C)cc(C)c1	7.94 nM	>12589	39.8 nM	158 nM	794 nM			
Cc1cc(C)cc(Oc2c(CSCc3ccccc3)c(C)[nH]c(=O)c2I)c1	6.3 nM	>15849	7.94 nM	15.8 nM	31.6 nM			

SMILES	IC50 [1]	Ratio CC50/IC50 [2]	IC50 [3]	IC50 [4]	IC50 [5]	IC50 [6]	IC50 [7]	IC50 [8]
Cc1cc(C)cc(Oc2c(Cn3cnc(C#N)c3C#N)c(C)[nH]c(=O)c2I)c1	10 nM	>10000	31.6 nM	199 nM	1000 nM			
COC1CCCN(Cc2c(C)[nH]c(=O)c(I)c2Oc2cc(C)cc(C)c2)C1 (stereo not drawn)	6.3 nM	>15849	6.3 nM	15.8 nM	39.8 nM			
Cc1cc(C)cc(Oc2c(CSCC(C)C)c(C)[nH]c(=O)c2I)c1	7.94 nM	>12589	25.1 nM	50.1 nM	794 nM			
Cc1cc(C)cc(Oc2c(COCc3ccc(F)cc3)c(C)[nH]c(=O)c2I)c1	7.94 nM	>12589	7.94 nM	25.1 nM	79.4 nM			
Cc1cc(C)cc(Oc2c(-n3ccnc3C#N)c(C)[nH]c(=O)c2I)c1	6.3 nM	>15848	12.5 nM	39.8 nM	125 nM			
COCC1CN(Cc2c(C)[nH]c(=O)c(I)c2Sc2cc(C)cc(C)c2)CCO1 (stereo not drawn)	1.25 nM	>50119	1 nM	25.1 nM	125 nM			
Cc1cc(C)cc(Sc2c(CSCc3ccco3)c(C)[nH]c(=O)c2I)c1	6.3 nM	>12589	5.01 nM	39.8 nM	1000 nM			
Cc1cc(C)cc(Sc2c(CN3CCOC(CC#N)C3)c(C)[nH]c(=O)c2I)c1 (stereo not drawn)	1.58 nM	25119	1 nM	25.1 nM	100 nM			
Cc1cc(C)cc(Sc2c(Cn3ccnn3)c(C)[nH]c(=O)c2I)c1	1.99 nM	>50119	1 nM	10 nM	50.1 nM			
Cc1cc(C)cc(Oc2c(Cn3cccn3)c(C)[nH]c(=O)c2I)c1	5.01 nM	>19952	6.3 nM	31.6 nM	316 nM			
Cc1cc(C)cc(Sc2c(CN3CCOCC3)c(C)[nH]c(=O)c2I)c1	1.25 nM	7943	1.25 nM	31.6 nM	158 nM			
Cc1cc(C)cc(Sc2c(CN(C)Cc3ccco3)c(C)[nH]c(=O)c2I)c1	6.3 nM	>15849	15.8 nM	50.1 nM	794 nM			
Cc1cc(C)cc(Oc2c(COCCO)c(C)[nH]c(=O)c2I)c1	1.99 nM	>50119	39.8 nM	31.6 nM	501 nM			
Cc1cc(C)cc(Oc2c(CSCc3cccc(C#N)c3)c(C)[nH]c(=O)c2I)c1	3.16 nM	19953	1.58 nM	6.3 nM	794 nM			
Cc1cc(C)cc(Oc2c(Cn3cnc(C)n3)c(C)[nH]c(=O)c2I)c1	3.98 nM	>25118	15.8 nM	31.6 nM	125 nM			
Cc1cc(C)cc(Sc2c(Cn3nc(CC#N)nc3C)c(C)[nH]c(=O)c2I)c1	5.01 nM	>19953	25.1 nM	39.8 nM	199 nM			
Cc1cc(C)cc(Oc2c(CSCc3cccs3)c(C)[nH]c(=O)c2I)c1	2.51 nM	>39811	1 nM	19.9 nM	39.8 nM			
Cc1cc(C)cc(Sc2c(CN3CCC(O)CC3)c(C)[nH]c(=O)c2I)c1	5.01 nM	>19953	12.5 nM	316 nM	3980 nM			
Cc1cc(C)cc(Oc2c(Cn3ccc(N)n3)c(C)[nH]c(=O)c2I)c1	7.9 nM	>12589	39.8 nM	39.8 nM	125 nM			
Cc1cc(C)cc(Sc2c(Cn3nc(C)nc3C)c(C)[nH]c(=O)c2I)c1	3.16 nM	>31623	31.6 nM	39.8 nM	158 nM			
Cc1cc(C)cc(Oc2c(CO)c(C)[nH]c(=O)c2I)c1	5 nM	>19953	158 nM	158 nM	3160 nM			
